CRFR2-BP antag: CRF-BP/CRF-R2 complex antagonism. HEK293 CRF-R2/CRF-BP, CRF-induced calcium fluorescence. inhibition, % at 11.8 µM. 350,000 compounds, 0.59% hits. AID 588475;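 active = inhibition of the ligand-induced calcium signal above about 50% at the single tested concentration, limit read from the data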
Tn7 DDE FP: disrupts Tn7 cyclic peptide binding to fibrin D-Dimer-E complex; inhibition, % at 8.3 µM; P02675; FP displacement of FITC-Tn7 peptide from fibrin DD(E); 0% = median of compound wells per plate; AID 720508; 370,000 compounds, 0.13% hits;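 active = inhibition above the mean of compounds falling within the control limits plus 3 SD of them, cut at about 14% in these data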
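Assay system: human fibrin DD(E). Input: DD(E) 2 µM final. Medium: Tris buffer with calcium and detergent, pH 7.8. Compound dosing: single point at 8.3 µM. Timing: 10 min plus 3 h, room temperature. Technique: fluorescence polarization of the labelled Tn7 tracer. Read-out: percent inhibition. Replicates: singlicate testing.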
DDE Tn6 FP inh: inhibitors of Tn6 peptide binding to human fibrin DD(E); P02675; 370,000 compounds, 0.21% hits; AID 720509; Fibrin DD(E) TRITC-Tn6 fluorescence polarization displacement; inhibition, % at 8.3 µM;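 active = inhibition above a per-campaign cutoff: mean of compounds within control limits plus 3 SD, cut at about 15% in these data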
CendR NRP1 mod: alters CendR peptide binding to human NRP-1; O14786; FAM-RPARPAR peptide binding to NRP-1, fluorescence polarization; inhibition, % at 25 µM; 360,000 compounds, 0.85% hits; AID 602438;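 active = inhibition or corrected inhibition above about 18%, plus a signal ratio from 0.5 to 1.5, limit read from the data, passing the limit was not always enough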
Target sequence (O14786 whole entry, looked up): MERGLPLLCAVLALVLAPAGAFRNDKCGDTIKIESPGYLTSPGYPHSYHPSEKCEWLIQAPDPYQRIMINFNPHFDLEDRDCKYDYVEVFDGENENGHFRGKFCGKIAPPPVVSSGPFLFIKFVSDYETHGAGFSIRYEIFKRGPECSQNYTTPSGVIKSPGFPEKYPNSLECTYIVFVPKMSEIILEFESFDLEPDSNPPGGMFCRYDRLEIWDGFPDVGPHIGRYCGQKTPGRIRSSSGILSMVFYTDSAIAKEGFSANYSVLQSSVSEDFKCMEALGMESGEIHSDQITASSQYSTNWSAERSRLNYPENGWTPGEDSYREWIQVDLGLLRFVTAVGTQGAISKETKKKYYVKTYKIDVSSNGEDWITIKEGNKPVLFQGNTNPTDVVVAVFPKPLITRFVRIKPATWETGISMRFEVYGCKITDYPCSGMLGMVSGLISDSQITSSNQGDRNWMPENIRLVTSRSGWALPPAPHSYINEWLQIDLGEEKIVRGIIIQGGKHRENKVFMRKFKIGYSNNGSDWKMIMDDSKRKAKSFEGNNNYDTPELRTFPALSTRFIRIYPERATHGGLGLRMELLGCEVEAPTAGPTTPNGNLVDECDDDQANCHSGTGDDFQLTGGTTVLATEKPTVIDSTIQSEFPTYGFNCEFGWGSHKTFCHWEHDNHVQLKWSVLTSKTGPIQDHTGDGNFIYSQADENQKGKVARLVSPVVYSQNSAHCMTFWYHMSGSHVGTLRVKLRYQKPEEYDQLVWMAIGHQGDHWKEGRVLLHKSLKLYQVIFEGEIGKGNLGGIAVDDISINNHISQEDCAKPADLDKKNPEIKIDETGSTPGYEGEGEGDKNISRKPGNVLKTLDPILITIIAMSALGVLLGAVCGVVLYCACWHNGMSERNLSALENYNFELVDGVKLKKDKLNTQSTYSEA
KLK7 zymogen act: activates the human kallikrein-7 zymogen | 370,000 compounds, 0.9% hits | activation, % at 7 µM | AID 652039 | P49862 | purified proKLK7, EDANS-DABCYL substrate fluorescence; 100% is mature enzyme control, 0% vehicle;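 active = activation above the mean of all tested compounds plus 3 SD, computed per campaign excluding outliers beyond control limits, cut at about 13% in these data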
CRFR2-BP ag: CRF-BP/CRF-R2 complex agonism. AID 588473. activation, % at 13.2 µM. HEK293 CRF-R2/CRF-BP, calcium dye fluorescence (FLIPR); percent of saturating CRF peptide response. 350,000 compounds, 0.46% hits;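 active = activation of at least 50%, plus an integration ratio under a set limit after plate pattern correction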
Large screens that a line does not name were inactive. A selection: hits, their analogues and other compounds. The true share with any hit is near 2.9%.

COc1ccccc1NC(=O)CN1C(=O)C(C)Oc2ccccc21 (stereo not drawn)	none
Cn1c(=O)c(C(=O)NCc2ccccc2Cl)c(O)c2ccccc21	CRFR2-BP antag 65
O=S(=O)(Nc1cccc(Cl)c1)c1cccc(-n2cnnn2)c1	CendR NRP1 mod 20
O=C(Nc1ccccc1C(=O)Nc1nnc(C(F)(F)F)s1)c1ccccc1Cl	CRFR2-BP antag 50
O=C(Nc1ccc(Cl)cn1)c1cccc(S(=O)(=O)N2CCCCCC2)c1	none
CCCCc1ccc2nc(NC(=O)c3cccs3)sc2c1	none (no result: CRFR2-BP antag, CendR NRP1 mod, KLK7 zymogen act, CRFR2-BP ag)
COC(=O)C1CN(C2CCCC2)CCS(=O)(=O)N1Cc1cn(Cc2ccc(Cl)cc2)nn1 (stereo not drawn)	none (no result: CRFR2-BP antag, CendR NRP1 mod, CRFR2-BP ag)
Cc1cc2c(cc1C)NC(c1c(C)n(C)n(-c3ccccc3)c1=O)C1=C(CC(C)(C)CC1=O)N2 (stereo not drawn)	CRFR2-BP ag 63
CC(=O)NC(CC(=O)Nc1cccc(S(=O)(=O)N2CCOCC2)c1)c1ccccc1 (stereo not drawn)	CendR NRP1 mod 24
CC(=O)c1c(C)[nH]c(C(=O)COc2cc(C)cc(C)c2)c1C	none
C[C@@H]1CCN(C2CC2)S(=O)(=O)c2c(cccc2N2CC[C@H](O)C2)O1	none (no result: CRFR2-BP antag, CendR NRP1 mod, CRFR2-BP ag)
Cc1cc(CNC(=O)CC2C(=O)NCCN2CC(C)(C)C)nn1C (stereo not drawn)	none
S=c1[nH]nc(-c2cc(-c3ccccc3)n[nH]2)n1N=Cc1c[nH]c2ccccc12	none (no result: CRFR2-BP antag, CendR NRP1 mod, CRFR2-BP ag)
Cc1cccc(N(CC(=O)NC2CCCC2)C(=O)CS(=O)CC(=O)Nc2ccc3c(c2)OCO3)c1C (stereo not drawn)	CendR NRP1 mod 28
Brc1ccc(-c2cn3nc4c(nc3n2)CCCC4)cc1	none
Cc1ccc(S(=O)(=O)N(CC(=O)N=Nc2c(O)[nH]c3ccccc23)c2ccc(C)c(C)c2)cc1	CRFR2-BP antag 67
CCC(=Nc1ccc(N)cc1)C1=C(O)C(C(=O)OC)C(C)(C)CC1=O (stereo not drawn)	DDE Tn6 FP inh 125
CC(C)[C@@H]1CC[C@@H](C)C[C@H]1OC[B-](F)(F)F	none (no result: CRFR2-BP antag, CendR NRP1 mod, CRFR2-BP ag)
Cc1nc(-c2cccs2)sc1C(=O)O	none
NC(=O)CS(=O)(=O)c1nc2ccccc2n1Cc1ccccc1F	CRFR2-BP antag 118
O=P(c1ccccc1)(c1ccccc1)c1ccccc1C(Br)Br	CendR NRP1 mod 27.9
Cc1cc(N2CCN(CC(C)(C)O)C[C@H]2C)ccc1N1CCN(Cc2ccccc2)[C@@H](C)C1	none (no result: CRFR2-BP antag, CendR NRP1 mod, CRFR2-BP ag)
Cc1ccc(N2C(=O)C(Cl)=C(N3CCN(C)CC3)C2=O)c(C)c1	CendR NRP1 mod 32
C=CCN1[C@H](Cc2ccccc2)COc2cc(N3CCSCC3)ccc2S1(=O)=O	none (no result: CRFR2-BP antag, CendR NRP1 mod, CRFR2-BP ag)
COc1cc(-c2ccc3cc(OC)c(OC)c(OC)c3c2)cc(OC)c1OC	CRFR2-BP antag 58
O=S1(=O)c2ccc(N3CCCC3)cc2Oc2ccccc2CN1Cc1cn(Cc2ccc(C(F)(F)F)cc2)nn1	none (no result: CRFR2-BP antag, CendR NRP1 mod, CRFR2-BP ag)
COC(CNc1ncnc2c1cnn2C)OC	CRFR2-BP antag 53.4
COc1ccc(CC2CCN(c3ncnc4sccc34)CC2)cc1	none (no result: CRFR2-BP antag, CendR NRP1 mod, KLK7 zymogen act, CRFR2-BP ag)
Cc1ccnc(NC(=O)c2cccc(S(=O)(=O)N3CCCC3)c2)c1	CRFR2-BP antag 73.4
Oc1oc(-c2ccccc2)nc1C=Nc1ccccc1	none
CCC(C)Sc1cc(C)c(C#N)c2nc3ccccc3n12 (stereo not drawn)	none
COc1cc(Cn2nnc3ccccc32)cc(Br)c1O	CendR NRP1 mod 23
CCN1CCN(c2ccc(S(=O)(=O)N3CCOCC3)cc2NC(=O)c2cc(Cl)nc3ccccc23)CC1	CRFR2-BP antag 82
Cc1cccc(NC(=O)CSc2nc3[nH]ncc3c(=O)[nH]2)c1C	CRFR2-BP antag 50.6
COC(=O)[C@]12C[C@H](CC(=O)NCc3cccs3)C(=O)N(Cc3ccco3)C1=C[C@H](C(C)C)O[C@@H]2C1CC1	none (no result: CRFR2-BP antag, CendR NRP1 mod, CRFR2-BP ag)
COc1ccc(C2C(C(=O)Nc3ccc(F)cc3F)CCC(=O)N2c2ccc(OC)cc2)cc1 (stereo not drawn)	none (no result: CRFR2-BP antag, CendR NRP1 mod, CRFR2-BP ag)
Cc1ccc(S(=O)(=O)N(CC(=O)NCc2ccco2)Cc2ccccc2F)cc1	CRFR2-BP antag 89.4
Nc1ccc2nc(-c3cccc(-c4nc5ccc(N)cc5[nH]4)c3)[nH]c2c1	none
O=C(COC(=O)CCCN1C(=O)c2ccccc2C1=O)Nc1ncc(Cl)cc1Cl	Tn7 DDE FP 15.2
Oc1cccc(/C=N/Nc2cc(N3CCOCC3)nc(N3CCOCC3)n2)c1	none
Cc1ccccc1NC1=C/C(=N\S(=O)(=O)c2cccs2)c2ccccc2C1=O	none
O=C1c2cccc3cc([N+](=O)[O-])cc(c23)C(=O)N1CCN1CCCC1	CendR NRP1 mod 30
NC(=O)c1ccccc1NC(=O)c1ccccc1Cl	none
Cc1cc([N+](=O)[O-])ccc1NCc1ccco1	CRFR2-BP antag 59
CC1CCCCN1C(=O)Cn1c(=O)oc2ccccc21 (stereo not drawn)	none
CCOC(=O)CC[C@H]1CC[C@]2(CCCN(C(=O)c3cccnc3)C2)O1	none (no result: CRFR2-BP antag, CendR NRP1 mod, CRFR2-BP ag)
CCOC(=O)[C@@]12CN(C(=O)OC(C)(C)C)CC=C1N(Cc1ccc(OC)cc1)C(=O)[C@H]2CC(=O)NCCCOC	none (no result: CRFR2-BP antag, CendR NRP1 mod, CRFR2-BP ag)
CCN(c1cccc(C)c1)c1nc2ccsc2c(=O)s1	CRFR2-BP antag 69.9
Cc1ccc(S(=O)(=O)N2CC[C@@]3(Cc4ccccc4)Cc4ccccc4C[C@@H]23)cc1	none (no result: CRFR2-BP antag, CendR NRP1 mod, KLK7 zymogen act, CRFR2-BP ag)
COc1ccc(-c2noc(CN(C(=O)c3ccc4c(c3)OCO4)C(C)C)n2)cc1	CendR NRP1 mod 28
O=C(c1cccc(I)c1)N1CCC(Oc2cccnc2)CC1	none (no result: CRFR2-BP antag, CendR NRP1 mod, CRFR2-BP ag)
COc1ccc(C=C(C#N)C(=O)c2ccccc2)cc1	none (no result: CRFR2-BP antag, CRFR2-BP ag)

Bioassay records (PubChem)
